Values after ≈ are worked out from the molar mass of the structure shown.

Test [1] deals with Escherichia coli. As to the kind of experiment: Antimicrobial activity against Escherichia coli 2062717 B-P isolated from patient with pyelonephritis assessed as >3-log reduction in urinary bacterial titer after 4 hrs. It counts as functional, Urine.
Test [2] relates to Escherichia coli. As to the kind of experiment: Antimicrobial activity against Escherichia coli 1889646 B-F isolated from patient with pyelonephritis assessed as >3-log reduction in urinary bacterial titer after 24 hrs. Type of test: functional, Urine. The procedure, abridged: (§1)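 Urine was collected on day 3 of i.v. therapy (steady state) over 4-h intervals from infusion start (0–4 to 20–24 h), stored at –80°C and sterile filtered. It was serially diluted twofold (1:0 up to 1:131,072) in the patient's own pre-dose drug-free urine. Microdilution used a final inoculum of 1.0 x 10^6 to 9.5 x 10^6 CFU/ml, incubated 18 h at 37°C in air. 10 µl was subcultured onto 5% blood Columbia agar for 24 h at 37°C. The bactericidal endpoint was >99.9% (>3-log) kill, reported as a reciprocal titer.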

Test [3] concerns Escherichia coli. Description: Antimicrobial activity against Escherichia coli 1889645 B-I isolated from patient with pyelonephritis assessed as >3-log reduction in urinary bacterial titer after 16 hrs. It counts as functional, Urine. The procedure, abridged: as §1
The test system of test [4] is Escherichia coli. As to the kind of experiment: Antimicrobial activity against Escherichia coli 2297257 B-W isolated from patient with pyelonephritis assessed as >3-log reduction in urinary bacterial titer after 24 hrs. Type of test: functional, Urine.
For test [5], the system named is Pseudomonas aeruginosa. Description: Antimicrobial activity against Pseudomonas aeruginosa 2062713 B-Q isolated from patient with pyelonephritis by Etest. It counts as functional.
Test [6] relates to Escherichia coli. Description: Antimicrobial activity against Escherichia coli 2062717 B-P isolated from patient with pyelonephritis assessed as >3-log reduction in urinary bacterial titer after 12 hrs. It counts as functional, Urine. The essentials:
(§2)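 Patient urine was collected on day 3 of i.v. therapy (steady state) over 4-h intervals after infusion start, stored at –80°C, and sterile filtered. It was twofold serially diluted (1:0 to 1:131,072) in the patient's own pre-dose drug-free urine, inoculated to 1.0 x 10^6–9.5 x 10^6 CFU/ml, and incubated for 18 h at 37°C. Subcultures were grown on blood agar for 24 h. The UBT is the reciprocal of the highest dilution giving >99.9% kill.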

For test [7], the system named is Escherichia coli. As to the kind of experiment: Antimicrobial activity against Escherichia coli 1949825 B-K isolated from patient with pyelonephritis assessed as >3-log reduction in urinary bacterial titer after 8 hrs. It counts as functional, Urine. The essentials: as §2
In test [8] the test system is Enterococcus faecalis. As to the kind of experiment: Antimicrobial activity against Enterococcus faecalis 2215770 B-T isolated from patient with pyelonephritis assessed as >3-log reduction in urinary bacterial titer after 8 hrs. Type of test: functional, Urine. The essentials:
(§3)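 Urine was collected before dosing and on day 3 of i.v. therapy (steady state), in 4-h intervals from infusion start (0–4 to 20–24 h), stored at −80°C and sterile filtered. It was serially diluted twofold (1:0 to 1:131,072) in the patient's drug-free pre-dose urine. Microdilution used an inoculum of 1.0 x 10^6–9.5 x 10^6 CFU/ml, incubated 18 h at 37°C, then subcultured 24 h on blood agar. The endpoint was >99.9% kill, reported as reciprocal titer.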

For test [9], the system named is Escherichia coli. Description: Antimicrobial activity against Escherichia coli 1949826 B-L isolated from patient with pyelonephritis assessed as >3-log reduction in urinary bacterial titer after 4 hrs. It counts as functional, Urine. The essentials:
as §2

For test [10], the system named is Escherichia coli. As to the kind of experiment: Antimicrobial activity against Escherichia coli 1889645 B-I isolated from patient with pyelonephritis assessed as >3-log reduction in urinary bacterial titer after 20 hrs. It counts as functional, Urine. The procedure, abridged: as §1
The test system of test [11] is Staphylococcus haemolyticus. Description: Antimicrobial activity against Staphylococcus haemolyticus 1949819 B-M isolated from patient with pyelonephritis assessed as >3-log reduction in urinary bacterial titer after 12 hrs. It counts as functional, Urine.
Test [12] relates to Escherichia coli. As to the kind of experiment: Antimicrobial activity against Escherichia coli 1821385 B-C isolated from patient with pyelonephritis assessed as >3-log reduction in urinary bacterial titer after 4 hrs. Type of test: functional, Urine. The procedure, abridged:
as §1

Test [13] deals with Escherichia coli. As to the kind of experiment: Antimicrobial activity against Escherichia coli 1949826 B-L isolated from patient with pyelonephritis assessed as >3-log reduction in urinary bacterial titer after 12 hrs. Type of test: functional, Urine. The procedure, abridged:
as §2

Test [14] has as its system Escherichia coli. Description: Antimicrobial activity against Escherichia coli 1889645 B-I isolated from patient with pyelonephritis assessed as >3-log reduction in urinary bacterial titer after 24 hrs. It counts as functional, Urine. The essentials:
as §1

Test [15] relates to Escherichia coli. As to the kind of experiment: Antimicrobial activity against Escherichia coli 2062716 B-R isolated from patient with pyelonephritis assessed as >3-log reduction in urinary bacterial titer after 16 hrs. It counts as functional, Urine. The essentials:
as §2

Test [16] relates to Escherichia coli. Description: Antimicrobial activity against Escherichia coli 1889647 B-H isolated from patient with pyelonephritis assessed as >3-log reduction in urinary bacterial titer after 4 hrs. Type of test: functional, Urine. The essentials:
as §1

The subject of test [17] is Pseudomonas aeruginosa. As to the kind of experiment: Antimicrobial activity against Pseudomonas aeruginosa 2062713 B-Q isolated from patient with pyelonephritis assessed as >3-log reduction in urinary bacterial titer after 20 hrs. Type of test: functional, Urine.
Test [18] deals with Pseudomonas aeruginosa. Description: Antimicrobial activity against Pseudomonas aeruginosa 2062713 B-Q isolated from patient with pyelonephritis assessed as >3-log reduction in urinary bacterial titer after 12 hrs. It counts as functional, Urine.
Test [19] has as its system Staphylococcus aureus. As to the kind of experiment: Antimicrobial activity against Staphylococcus aureus 1889640 A-Z isolated from patient with pyelonephritis assessed as >3-log reduction in urinary bacterial titer after 16 hrs. Type of test: functional, Urine.
The test system of test [20] is Enterococcus faecalis. As to the kind of experiment: Antimicrobial activity against Enterococcus faecalis 2297262-10 B-V isolated from patient with pyelonephritis assessed as >3-log reduction in urinary bacterial titer after 4 hrs. It counts as functional, Urine. The procedure, abridged: as §3
Test [21] relates to Escherichia coli. As to the kind of experiment: Antimicrobial activity against Escherichia coli 1889647 B-H isolated from patient with pyelonephritis assessed as >3-log reduction in urinary bacterial titer after 12 hrs. Type of test: functional, Urine. The procedure, abridged:
as §1

A further test relates to Serratia marcescens. Description: Antimicrobial activity against Serratia marcescens 2297260 B-U isolated from patient with pyelonephritis by Etest. Type of test: functional.
For test [22], the system named is Escherichia coli. Description: Antimicrobial activity against Escherichia coli 2062716 B-R isolated from patient with pyelonephritis assessed as >3-log reduction in urinary bacterial titer after 20 hrs. It counts as functional, Urine. The essentials: as §2
Test [23] deals with Escherichia coli. As to the kind of experiment: Antimicrobial activity against Escherichia coli 2062716 B-R isolated from patient with pyelonephritis assessed as >3-log reduction in urinary bacterial titer after 24 hrs. Type of test: functional, Urine. The procedure, abridged:
as §2

The subject of test [24] is Escherichia coli. Description: Antimicrobial activity against Escherichia coli 1780064 A-X isolated from patient with pyelonephritis assessed as >3-log reduction in urinary bacterial titer after 4 hrs. It counts as functional, Urine. The procedure, abridged: as §1
Test [25] has as its system Staphylococcus aureus. Description: Antimicrobial activity against Staphylococcus aureus 1889640 A-Z isolated from patient with pyelonephritis assessed as >3-log reduction in urinary bacterial titer after 12 hrs. It counts as functional, Urine.
The subject of test [26] is Enterococcus faecalis. Description: Antimicrobial activity against Enterococcus faecalis 2297262-10 B-V isolated from patient with pyelonephritis assessed as >3-log reduction in urinary bacterial titer after 16 hrs. Type of test: functional, Urine. The procedure, abridged:
as §3

Test [27] has as its system Staphylococcus aureus. Description: Antimicrobial activity against Staphylococcus aureus 1889640 A-Z isolated from patient with pyelonephritis by Etest. Type of test: functional.
Test [28] relates to Staphylococcus epidermidis. As to the kind of experiment: Antimicrobial activity against Staphylococcus epidermidis 2297262-9 B-V isolated from patient with pyelonephritis assessed as >3-log reduction in urinary bacterial titer after 8 hrs. Type of test: functional, Urine.
Test [29] deals with Staphylococcus epidermidis. As to the kind of experiment: Antimicrobial activity against Staphylococcus epidermidis 1949822 B-J isolated from patient with pyelonephritis assessed as >3-log reduction in urinary bacterial titer after 16 hrs. It counts as functional, Urine.
Test [30] concerns Escherichia coli. As to the kind of experiment: Antimicrobial activity against Escherichia coli 1821386 B-D isolated from patient with pyelonephritis assessed as >3-log reduction in urinary bacterial titer after 12 hrs. Type of test: functional, Urine. The procedure, abridged: as §1
The subject of test [31] is Staphylococcus aureus. As to the kind of experiment: Antimicrobial activity against Staphylococcus aureus 2215767-9 B-S isolated from patient with pyelonephritis by Etest. It counts as functional.
Test [32] concerns Pseudomonas aeruginosa. As to the kind of experiment: Antimicrobial activity against Pseudomonas aeruginosa 2062713 B-Q isolated from patient with pyelonephritis assessed as >3-log reduction in urinary bacterial titer after 8 hrs. It counts as functional, Urine.
For test [33], the system named is Staphylococcus aureus. Description: Antimicrobial activity against Staphylococcus aureus 1889640 A-Z isolated from patient with pyelonephritis assessed as >3-log reduction in urinary bacterial titer after 20 hrs. It counts as functional, Urine.

For orientation: MIC means the lowest concentration found to suppress growth. A low value points to a more susceptible organism. `C[C@@H](O)[C@H]1C(=O)N2C(C(=O)O)=C(S[C@@H]3CN[C@H](CNS(N)(=O)=O)C3)[C@H](C)[C@H]12` [DORIPENEM]: the urinary bactericidal titer with Escherichia coli [1] came out at 32800 reciprocal titer; with Escherichia coli [2] it was 65500 reciprocal titer; in the test with Escherichia coli [3], 32800 titer; in the test with Escherichia coli [4] it was 4096 reciprocal titer; with Escherichia coli [6] it was 1024 reciprocal titer; in the test on Escherichia coli [7], 4096 reciprocal titer. The urinary bactericidal titer came out at 512 reciprocal titer in the test with Enterococcus faecalis [8]; 128 reciprocal titer with Escherichia coli [9]; 65500 reciprocal titer in the test on Escherichia coli [10]; 1024 reciprocal titer in test [11]; 4096 reciprocal titer with Escherichia coli [12]; 131000 reciprocal titer in the test on Escherichia coli [13]. Also, in the test on Escherichia coli [14], the urinary bactericidal titer stood at 4096 reciprocal titer. This compound also returned an MIC against Pseudomonas aeruginosa [5] of 0.5 mg/L (≈ 1.19 µM).

Take `C[C@H]1COc2c(N3CCN(C)CC3)c(F)cc3c(=O)c(C(=O)O)cn1c23.C[C@H]1COc2c(N3CCN(C)CC3)c(F)cc3c(=O)c(C(=O)O)cn1c23.O` [LEVOFLOXACIN]: the urinary bactericidal titer in the test with Escherichia coli [15] is 256 reciprocal titer; with Escherichia coli [16] it was 2048 reciprocal titer; with Pseudomonas aeruginosa [17], 4 reciprocal titer; in the test with Pseudomonas aeruginosa [18] it was 4 reciprocal titer; in the test with Staphylococcus aureus [19] it was 128 reciprocal titer; in the test on Escherichia coli [21] it was 512 reciprocal titer. Also, the urinary bactericidal titer in the test on Escherichia coli [22] was found to be 128 reciprocal titer; with Escherichia coli [23] it was 64 reciprocal titer; in the test with Escherichia coli [24] it was 1024 reciprocal titer; with Staphylococcus aureus [25], 128 reciprocal titer; in the test on Enterococcus faecalis [26], 0 reciprocal titer; in test [28] it was 1 reciprocal titer. The urinary bactericidal titer in test [29] was found to be 4 reciprocal titer; in the test on Escherichia coli [30], 2048 reciprocal titer; in the test on Pseudomonas aeruginosa [32] it was 4 reciprocal titer; in the test on Staphylococcus aureus [33], 64 reciprocal titer. Besides, the Time in the test on Enterococcus faecalis [20] came out at 0 h. Besides, the MIC in the test with Serratia marcescens was 0.19 mg/L; in the test on Staphylococcus aureus [27], 0.06 mg/L; against Staphylococcus aureus [31], more than 32 mg/L.

(Values after ChEMBL document CHEMBL1649151, “Urinary bactericidal activity of Doripenem versus that of levofloxacin in patients with complicated urinary tract infections or pyelonephritis” (Antimicrob Agents Chemother, 2009).)
